According to ChEMBL document CHEMBL4196133, “NF-κB and Angiogenesis Inhibitors from the Aerial Parts of Chresta martii” (J Nat Prod, 2018):
The source made the active and inactive calls. The calls are words filed in the database; no cut-off is given here.

How the values were obtained:
[1] = Inhibition of TNFalpha-stimulated NF-kappaB (unknown origin) expressed in HEK293 cells incubated for 30 mins followed by TNFalpha stimulation for 4 hrs by luciferase reporter gene based luminescence assay; type: cell-based; conditions: Homo sapiens
HUVEC [2] = experiment: Antiangiogenic activity in HUVEC assessed as decrease in VEGF-induced extremities at 1 ug/ml after 3 days; type: functional, cell-based; conditions: Homo sapiens
Method in brief: (§1)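 HUVECs seeded on Cytodex 3 beads (400 cells/bead, 4 h at 37 °C with shaking, then 24 h), embedded in fibrin gel (fibrinogen 2.5 mg/mL, aprotinin 0.15 U/mL, thrombin) with VEGF; EGM-2 with VEGF 5 ng/mL, NHDF overlaid. Compound added after 1 h, medium renewed at 24 h then every 48 h. Imaged at 4× day 4; sprout network quantified by Angiogenesis Analyzer; ≥18 spheres, mean ± SEM, one-way ANOVA/Dunnett.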

HUVEC [3] = experiment: Antiangiogenic activity in HUVEC assessed as decrease in VEGF-induced number of total capillary length at 1 ug/ml after 3 days; type: functional, cell-based; conditions: Homo sapiens; method in brief: as §1
HUVEC [4] = experiment: Antiangiogenic activity in HUVEC assessed as decrease in VEGF-induced anchorage junctions at 1 ug/ml after 3 days; type: functional, cell-based; conditions: Homo sapiens; method in brief: as §1
HUVEC [5] = experiment: Antiangiogenic activity in HUVEC assessed as decrease in VEGF-induced segments at 1 ug/ml after 3 days; type: functional, cell-based; conditions: Homo sapiens; method in brief: as §1
HUVEC [6] = experiment: Cytotoxicity against HUVEC at 1 ug/ml after 24 hrs by MTT assay; type: cell-based; conditions: human
Method in brief: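 HUVECs (1.0 × 10^4/well) in EBM2 with 0.5% FBS, settled overnight at 37 °C, 5% CO2; compound at 1 μg/mL for 24 h. MTT added for 4 h at 37 °C, formazan dissolved in DMSO, absorbance read at 595 nm.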

Row | SMILES | IC50 [1] [nM] | Activity (HUVEC [2]) | Activity (HUVEC [3]) | Activity (HUVEC [4]) | Activity (HUVEC [5]) | Activity (HUVEC [6])
1 | CC(=O)OCC1=C2/C(=C/[C@]3(C)CC[C@@](O)(O3)[C@@](C)(O)C[C@H]2OC(C)=O)OC1=O | 1800 | Active | Active | Active | Active | Non-Toxic
2 | COc1ccc(-c2cc(=O)c3c(O)cc(O)cc3o2)cc1OC | – | – | – | – | – | Non-Toxic
3 | CC(=O)OCC1=C2[C@@H](OC(C)=O)C[C@@](C)(OC(C)=O)C(=O)CC[C@@]3(C)O[C@H]3[C@H]2OC1=O | 6500 | Active | Active | Active | Active | Non-Toxic
4 | CCC(=O)O[C@H]1C[C@@](C)(OC(C)=O)C(=O)CC[C@@]2(C)O[C@H]2[C@H]2OC(=O)C(COC(C)=O)=C12 | 5100 | – | – | – | – | Non-Toxic
5 | CC(=O)O[C@@H]1C[C@@](C)(OC(C)=O)C(=O)CC[C@@]2(C)O[C@@H]2C2OC(=O)C(CO)=C21 (some centres not stated) | 2400 | Active | Active | Active | Active | Non-Toxic
6 | C=C1C(=O)O[C@H]2[C@@H]1CC/C(C)=C\CC[C@@]1(C)O[C@@H]21 | 700 | – | – | – | – | –
7 | CC(=O)OCC1=C2[C@@H](OC(C)=O)C[C@@](C)(OC(C)=O)[C@@]3(O)CC[C@@](C)(O)[C@H](OC(C)=O)[C@@]23OC1=O | 13600 | – | – | – | – | –
8 | C[C@@]12/C=C3\OC(=O)C(CO)=C3[C@@H](O)C[C@@](C)(O)[C@@](O)(CC1)O2 | 2200 | Active | Active | Active | Active | Non-Toxic
9 | CC(=O)OCC1=C2[C@@H](O)C[C@@](C)(OC(C)=O)C(=O)CC[C@@]3(C)O[C@H]3[C@H]2OC1=O | 7800 | – | – | – | – | Non-Toxic
10 | CC(=O)OCC1=C2/C(=C/[C@]3(C)CC[C@@](O)(O3)[C@](C)(O)C[C@@H]2O)OC1=O | 700 | Active | Active | Active | Active | Non-Toxic
